This passage reports folding enthalpy and Tm results from the array DNA melting data of Ke et al. (doi:10.1101/2024.01.08.574731).

A short description of series [1]: folding enthalpy; higher = less favourable; fluorescence melt of hairpins on a sequencing array, two-state fit. To be noted: sodium 0.088 M. The method in brief: (§1)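 Melting temperature and folding enthalpy were derived from bootstrapped two-state fits. The fitted temperatures were raised by 9.35 °C to agree with UV melts, and four replicates were combined by inverse variance. The underlying data were Cy3 fluorescence images of library hairpins, with annealed Cy3 and quencher oligos, on a sequenced MiSeq flow cell in 50 mM Na-HEPES pH 8.0, 25 mM NaCl, taken in 2.5 °C steps up to 60 °C, normalised to pre-quench Cy3 and to control constructs.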

The nature of series [2]: melting temperature; fluorescence melt of hairpins on a sequencing array, two-state fit, raised by 9.35 °C to match UV melts. To be noted: sodium 0.088 M. The method in brief:
as §1

As for GGTGGCGAAAGCCTACC ((((((....))).))), the folding enthalpy in series [1] is -17.1 kcal/mol. In addition, the Tm in series [2] stood at 56.2 °C.

With GGCCGTGGAAACACAGCC (((.(((....))).))), in series [1], the folding enthalpy is -36.8 kcal/mol. Further, the Tm in series [2] is 50.1 °C.

As for GCCTCGGGAAACCGAAGC ((.((((....)))).)), the folding enthalpy in series [1] is -23.9 kcal/mol. Moreover, the Tm in series [2] was determined as 44.6 °C.

For the sequence GACCACGAAAGTGTAGTC ((((((....)))..))), the folding enthalpy in series [1] is -18.6 kcal/mol. Also, the Tm in series [2] came to 41.1 °C.

For the sequence GATCTACCGTTAGATC ((((((....)))))), the folding enthalpy in series [1] is -30.5 kcal/mol. In series [2], the Tm is 37.8 °C.

For the sequence GGGATCGAAAGATAGCCC ((((((....)))..))), the folding enthalpy in series [1] was -17.3 kcal/mol. In addition, the Tm in series [2] came to 32.4 °C.

With GATCTCCCTAGAGATC ((((((....)))))), the folding enthalpy in series [1] was -36.2 kcal/mol. Also, in series [2], the Tm amounted to 55.7 °C.

As to GTAATCACGAAAGTGTAC (((..(((....)))))), in series [1], the folding enthalpy is -10.9 kcal/mol. The Tm in series [2] stood at 29.3 °C.

For the sequence GAAGCGGGAAACCGCTCC (.(((((....))))).), the folding enthalpy in series [1] was -10.3 kcal/mol. Moreover, the Tm in series [2] stood at 42.5 °C.

Take GATCGGGCTGCCGATC ((((((....)))))): in series [1], the folding enthalpy is -46.5 kcal/mol. In addition, the Tm in series [2] came to 57.1 °C.

Consider GATCAGATGCTGATC ((((((...)))))), for which the folding enthalpy in series [1] is -30.6 kcal/mol. For the same sequence, in series [2], the Tm stood at 49.4 °C.

With GGAAATACGAAAGTATCC (((..(((....)))))), the folding enthalpy in series [1] was -11.3 kcal/mol. Besides, the Tm in series [2] was determined as 30.8 °C.

With CGGCTCGGAAACGACCG (((.(((....)))))), the folding enthalpy in series [1] was -31.8 kcal/mol. The Tm in series [2] was 50.9 °C.

With GCGAGTGGAAACGCTTGC ((.((.(....).)).)), the folding enthalpy in series [1] is -22.3 kcal/mol. In series [2], the Tm stood at 48.6 °C.

In the case of GGTGGTGGAAACACTGCC ((..(((....)))..)), the folding enthalpy in series [1] was -25.5 kcal/mol. The Tm in series [2] worked out at 47.2 °C.

As for GATCTGTCGACAGATC ((((((....)))))), the folding enthalpy in series [1] is -49.6 kcal/mol. Also, the Tm in series [2] came out at 55.1 °C.

Take GATCGTGCTCACGATC ((((((....)))))): the folding enthalpy in series [1] was -48.2 kcal/mol. Further, in series [2], the Tm amounted to 58.9 °C.

Consider GGTCAACGAAAGTTCACC (((.(((....))).))), for which, in series [1], the folding enthalpy is -22.3 kcal/mol. In addition, the Tm in series [2] is 35.1 °C.

For the sequence GATCGAGCCGTCGATC ((((((....)))))), the folding enthalpy in series [1] is -34.8 kcal/mol. The Tm in series [2] was found to be 54.4 °C.

On to GGGGCTGGAAACGGTCCC (((.(.(....).).))), for which the folding enthalpy in series [1] is -33 kcal/mol. For the same sequence, the Tm in series [2] turned out to be 49.6 °C.

For GAATACCGAAAGGTGTTC (((.(((....))).))), the folding enthalpy in series [1] was -40.3 kcal/mol. Besides, the Tm in series [2] was 51.2 °C.

On to GCATAGCGAAAGCAACGC ((.(.((....)).).)), for which the folding enthalpy in series [1] was -12 kcal/mol. For the same sequence, the Tm in series [2] was determined as 35.6 °C.

GATCACCCCGGTGATC ((((((....)))))): in series [1], the folding enthalpy is -36.8 kcal/mol. Further, the Tm in series [2] was found to be 59.8 °C.

Take GGAAGCACGAAAGTGTCC (((..(((....)))))): the folding enthalpy in series [1] was -13.1 kcal/mol. In series [2], the Tm worked out at 31.5 °C.

Turning to GAGTGTGGAAACACACCC (.(((((....))))).), in series [1], the folding enthalpy is -11.7 kcal/mol. In addition, the Tm in series [2] stood at 40.8 °C.

As to GATCGGCCCCCGATC ((((((...)))))), the folding enthalpy in series [1] is -44.9 kcal/mol. Also, the Tm in series [2] is 56 °C.

For CGGGCGGAAACGCGGCCG ((((((....)))..))), the folding enthalpy in series [1] is -36 kcal/mol. In addition, in series [2], the Tm is 59.5 °C.

On to GCGACCAGTCGC ((((....)))), for which, in series [1], the folding enthalpy is -32.7 kcal/mol. Also, in series [2], the Tm worked out at 57.3 °C.

In the case of GGCCACGAAAGTGGCGCC ((((((....)))..))), the folding enthalpy in series [1] was -7.19 kcal/mol. Moreover, the Tm in series [2] was determined as 65.5 °C.

As for GCTTGGGGAAACCTAGGC ((.(.((....)).).)), in series [1], the folding enthalpy is -23.5 kcal/mol. The Tm in series [2] was determined as 32.3 °C.

As for GATCCGGTTCGGATC ((((((...)))))), in series [1], the folding enthalpy was -31.5 kcal/mol. For the same sequence, in series [2], the Tm stood at 63.6 °C.

In the case of GAGCCCGAAAGGGAGCTC ((((((....)))..))), in series [1], the folding enthalpy is -20 kcal/mol. Moreover, the Tm in series [2] was found to be 55.6 °C.

As to GCGAAGCGAAAGCTAAGC ((..(((....)))..)), in series [1], the folding enthalpy is -16.5 kcal/mol. Further, in series [2], the Tm stood at 54.4 °C.

Take GTAGGTGAAAACCTAC ((((((....)))))): the folding enthalpy in series [1] is -30.9 kcal/mol. Further, the Tm in series [2] is 56.4 °C.

In the case of GCAGGATCGAAAGATTGC (((..(((....)))))), the folding enthalpy in series [1] is -19.8 kcal/mol. Besides, the Tm in series [2] is 31.4 °C.

As for GATCTGCGAAAGCATATC (((.(((....))).))), in series [1], the folding enthalpy was -20.7 kcal/mol. In addition, the Tm in series [2] was determined as 41.1 °C.

Turning to GTTCGTCGAAAGACTAAC (((.(((....))).))), the folding enthalpy in series [1] is -22.2 kcal/mol. Also, in series [2], the Tm came out at 41.3 °C.
